Laboratory results as given in ChEMBL document CHEMBL3608301, “Phenolic Compounds from Atriplex littoralis and Their Radiation-Mitigating Activity” (J Nat Prod, 2015).

Assays:
[1] = tested on: PBL; test: Radioprotective activity in 2-Gy gamma irradiated human PBL assessed as incidence of micronuclei in 1000 binucleated cells at 1 uM treated for 2 to 19 hrs followed by compound washout measured after 72 hrs by cytochalasin-B-blocked micronucleus assay (reference value: 183 +/- 9.6); type: functional
Outline: (§1)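 Venous blood from five healthy male volunteers was γ-irradiated at 2 Gy (0.45 Gy/min) at room temperature and cultured. Compounds (0.8−7.4 μM final) were added 2 to 19 h after irradiation, at 37 °C. Cultures were then rinsed and moved to fresh RPMI 1640 for 72 h. Cytokinesis-block micronucleus assay: ≥1000 binucleated cells scored per sample (Countryman–Heddle criteria). Controls were non-treated irradiated cultures; one-way ANOVA with Tukey test.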

[2] = tested on: PBL; test: Radioprotective activity in 2-Gy gamma irradiated human PBL assessed as binucleated cells with micronuclei at 2 uM treated for 2 to 19 hrs followed by compound washout measured after 72 hrs by cytochalasin-B-blocked micronucleus assay (reference value: 15.5 +/- 0.6%); type: functional; outline: as §1
[3] = tested on: PBL; test: Toxicity in 2-Gy gamma irradiated human PBL assessed as cytokinesis-block proliferation index at 4 uM treated for 2 to 19 hrs followed by compound washout measured after 72 hrs (reference value: 1.6 +/- 0.1); type: cell-based
[4] = tested on: PBL; test: Radioprotective activity in 2-Gy gamma irradiated human PBL assessed as incidence of micronuclei in binucleated cells at 2 uM treated for 2 to 19 hrs followed by compound washout measured after 72 hrs by cytochalasin-B-blocked micronucleus assay (reference value: 1.2 +/- 0.03); type: functional; outline: as §1
[5] = tested on: PBL; test: Toxicity in 2-Gy gamma irradiated human PBL assessed as cytokinesis-block proliferation index at 2 uM treated for 2 to 19 hrs followed by compound washout measured after 72 hrs (reference value: 1.6 +/- 0.1); type: cell-based
[6] = tested on: PBL; test: Toxicity in 2-Gy gamma irradiated human PBL assessed as cytokinesis-block proliferation index at 1 uM treated for 2 to 19 hrs followed by compound washout measured after 72 hrs (reference value: 1.6 +/- 0.1); type: cell-based
[7] = tested on: PBL; test: Radioprotective activity in 2-Gy gamma irradiated human PBL assessed as frequency of micronuclei at 1 uM treated for 2 to 19 hrs followed by compound washout measured after 72 hrs by cytochalasin-B-blocked micronucleus assay relative to control; type: functional; outline: as §1
[8] = tested on: PBL; test: Radioprotective activity in 2-Gy gamma irradiated human PBL assessed as incidence of micronuclei in 1000 binucleated cells at 2 uM treated for 2 to 19 hrs followed by compound washout measured after 72 hrs by cytochalasin-B-blocked micronucleus assay (reference value: 183 +/- 9.6); type: functional; outline: as §1
[9] = tested on: PBL; test: Radioprotective activity in 2-Gy gamma irradiated human PBL assessed as frequency of micronuclei at 2 uM treated for 2 to 19 hrs followed by compound washout measured after 72 hrs by cytochalasin-B-blocked micronucleus assay relative to control; type: functional; outline: as §1
[10] = tested on: PBL; test: Radioprotective activity in 2-Gy gamma irradiated human PBL assessed as incidence of micronuclei in 1000 binucleated cells at 4 uM treated for 2 to 19 hrs followed by compound washout measured after 72 hrs by cytochalasin-B-blocked micronucleus assay (reference value: 183 +/- 9.6); type: functional; outline: as §1
[11] = tested on: PBL; test: Radioprotective activity in 2-Gy gamma irradiated human PBL assessed as incidence of micronuclei in binucleated cells at 1 uM treated for 2 to 19 hrs followed by compound washout measured after 72 hrs by cytochalasin-B-blocked micronucleus assay (reference value: 1.2 +/- 0.03); type: functional; outline: as §1
[12] = tested on: PBL; test: Radioprotective activity in 2-Gy gamma irradiated human PBL assessed as incidence of micronuclei in binucleated cells at 4 uM treated for 2 to 19 hrs followed by compound washout measured after 72 hrs by cytochalasin-B-blocked micronucleus assay (reference value: 1.2 +/- 0.03); type: functional; outline: as §1
[13] = tested on: PBL; test: Radioprotective activity in 2-Gy gamma irradiated human PBL assessed as binucleated cells with micronuclei at 1 uM treated for 2 to 19 hrs followed by compound washout measured after 72 hrs by cytochalasin-B-blocked micronucleus assay (reference value: 15.5 +/- 0.6%); type: functional; outline: as §1
[14] = tested on: PBL; test: Radioprotective activity in 2-Gy gamma irradiated human PBL assessed as binucleated cells with micronuclei at 4 uM treated for 2 to 19 hrs followed by compound washout measured after 72 hrs by cytochalasin-B-blocked micronucleus assay (reference value: 15.5 +/- 0.6%); type: functional; outline: as §1
[15] = tested on: PBL; test: Radioprotective activity in 2-Gy gamma irradiated human PBL assessed as frequency of micronuclei at 4 uM treated for 2 to 19 hrs followed by compound washout measured after 72 hrs by cytochalasin-B-blocked micronucleus assay relative to control; type: functional; outline: as §1
[16] = tested on: PBL; test: Radioprotective activity in 2-Gy gamma irradiated human PBL assessed as incidence of micronuclei in binucleated cells at 4.7 uM treated for 2 to 19 hrs followed by compound washout measured after 72 hrs by cytochalasin-B-blocked micronucleus assay (reference value: 1.2 +/- 0.03); type: functional
[17] = tested on: PBL; test: Radioprotective activity in 2-Gy gamma irradiated human PBL assessed as incidence of micronuclei in 1000 binucleated cells at 4.7 uM treated for 2 to 19 hrs followed by compound washout measured after 72 hrs by cytochalasin-B-blocked micronucleus assay (reference value: 183 +/- 9.6); type: functional
[18] = tested on: PBL; test: Toxicity in 2-Gy gamma irradiated human PBL assessed as cytokinesis-block proliferation index at 4.7 uM treated for 2 to 19 hrs followed by compound washout measured after 72 hrs (reference value: 1.6 +/- 0.1); type: cell-based
[19] = tested on: PBL; test: Radioprotective activity in 2-Gy gamma irradiated human PBL assessed as binucleated cells with micronuclei at 4.7 uM treated for 2 to 19 hrs followed by compound washout measured after 72 hrs by cytochalasin-B-blocked micronucleus assay (reference value: 15.5 +/- 0.6%); type: functional
[20] = tested on: PBL; test: Radioprotective activity in 2-Gy gamma irradiated human PBL assessed as frequency of micronuclei at 4.7 uM treated for 2 to 19 hrs followed by compound washout measured after 72 hrs by cytochalasin-B-blocked micronucleus assay relative to control; type: functional
[21] = tested on: PBL; test: Toxicity in 2-Gy gamma irradiated human PBL assessed as cytokinesis-block proliferation index at 3 uM treated for 2 to 19 hrs followed by compound washout measured after 72 hrs (reference value: 1.6 +/- 0.1); type: cell-based
[22] = tested on: PBL; test: Radioprotective activity in 2-Gy gamma irradiated human PBL assessed as incidence of micronuclei in binucleated cells at 3 uM treated for 2 to 19 hrs followed by compound washout measured after 72 hrs by cytochalasin-B-blocked micronucleus assay (reference value: 1.2 +/- 0.03); type: functional; outline: as §1
[23] = tested on: PBL; test: Radioprotective activity in 2-Gy gamma irradiated human PBL assessed as incidence of micronuclei in 1000 binucleated cells at 3 uM treated for 2 to 19 hrs followed by compound washout measured after 72 hrs by cytochalasin-B-blocked micronucleus assay (reference value: 183 +/- 9.6); type: functional; outline: as §1
[24] = tested on: PBL; test: Radioprotective activity in 2-Gy gamma irradiated human PBL assessed as frequency of micronuclei at 3 uM treated for 2 to 19 hrs followed by compound washout measured after 72 hrs by cytochalasin-B-blocked micronucleus assay relative to control; type: functional; outline: as §1
[25] = tested on: PBL; test: Radioprotective activity in 2-Gy gamma irradiated human PBL assessed as binucleated cells with micronuclei at 3 uM treated for 2 to 19 hrs followed by compound washout measured after 72 hrs by cytochalasin-B-blocked micronucleus assay (reference value: 15.5 +/- 0.6%); type: functional; outline: as §1

COc1cc(-c2oc3cc(O)c(OC)c(O)c3c(=O)c2O[C@@H]2O[C@H](CO)[C@@H](O)[C@H](O)[C@H]2O)ccc1O
Activity [1]: 141.8 | Activity [2]: 11.7% | Activity [3]: 1.6 | Activity [4]: 1.2 | Activity [5]: 1.6 | Activity [6]: 1.6 | Activity [7]: 77.5% | Activity [8]: 139.3 | Activity [9]: 76.1% | Activity [10]: 148 | Activity [11]: 1.2 | Activity [12]: 1.2 | Activity [13]: 12.1% | Activity [14]: 12.3% | Activity [15]: 80.9%

NCCCNCCSP(=O)(O)O [AMIFOSTINE]
Activity [16]: 1.2 | Activity [17]: 166 | Activity [18]: 1.6 | Activity [19]: 13.9% | Activity [20]: 90.7%

CO[C@@]12[C@H](COC(N)=O)C3=C(C(=O)C(C)=C(N)C3=O)N1C[C@@H]1N[C@@H]12 [MITOMYCIN]
Activity [21]: 1.6 | Activity [22]: 1.3 | Activity [23]: 226.1 | Activity [24]: 123.5% | Activity [25]: 17.9%
